Experimental data as given in ChEMBL document CHEMBL5303300, “EUbOPEN Chemogenomics Library - Multiplex” (2023).
Several values for one entry are separate records, joined by “and”; a condition that tells them apart may be missing. Equal values may be shown once.

Experiments:
Type in all cases: toxicity, cell-based
U2OS = assay: Multiplex assay against U2OS; settings: human, number of replicates 2
Outline: (§1)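 Tubulin, mitochondrial-mass and membrane-permeability phenotypes are per cents of healthy-nucleus cells. Cells were gated by CellPathfinder machine learning into Hoechst high-intensity objects or normal cells, normal cells into healthy, pyknosed or fragmented nuclei, and pyknosed cells into mitotic or apoptotic. Before that, live cells stained at seeding with Hoechst33342, BioTracker Green Microtubule Cytoskeleton Dye, MitoTracker Red and Annexin V Alexa Fluor 680 were imaged on a CQ1 microscope at 37°C and 5% CO2 after compound addition.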

HEK-293T = assay: Multiplex assay against HEK293T; settings: human, number of replicates 2; outline: as §1
Fibroblast = assay: Multiplex assay against human fibroblast; settings: number of replicates 2; outline: as §1
[1] = 12 h, 1 µM, compound concentration 1 uM
[2] = 12 h, 10 µM, compound concentration 10 uM
[3] = 24 h, 1 µM, compound concentration 1 uM
[4] = 24 h, 10 µM, compound concentration 10 uM
[5] = 48 h, 1 µM, compound concentration 1 uM
[6] = 48 h, 10 µM, compound concentration 10 uM

Which results are given for `CC(C)c1cc(-c2ccc(F)c3ccccc23)nc(N)n1`?
Population Apoptotic (%) (U2OS; [1]): 35% and 50%; Population Fragmented Nuclei (%) (U2OS; [1]): 2% and 12%; Population Healthy Nuclei (%) (U2OS; [1]): 88% and 81%; Population Hoechst High Intensity Objects (%) (U2OS; [1]): 0%; Population Membrane Permeable-Phenotype (%) (U2OS; [1]): 1% and 7%; Population Mitochondria Different-Phenotype (%) (U2OS; [1]): 0%; Population Mitotic Cells (%) (U2OS; [1]): 65% and 50%; Population Normal (%) (U2OS; [1]): 100%; Population Pyknosed Nuclei (%) (U2OS; [1]): 8% and 6%; Population Tubulin-Different-Phenotype (%) (U2OS; [1]): 88% and 44%; Population Apoptotic (%) (U2OS; [2]): 66% and 52%; Population Healthy Nuclei (%) (U2OS; [2]): 52% and 84%; Population Hoechst High Intensity Objects (%) (U2OS; [2]): 0%; Population Mitotic Cells (%) (U2OS; [2]): 33% and 48%; Population Normal (%) (U2OS; [2]): 100%; Population Pyknosed Nuclei (%) (U2OS; [2]): 15% and 10%; Population Tubulin-Different-Phenotype (%) (U2OS; [2]): 80% and 71%; Population Fragmented Nuclei (%) (U2OS; [3]): 3% and 8%; Population Healthy Nuclei (%) (U2OS; [3]): 86% and 82%; Population Hoechst High Intensity Objects (%) (U2OS; [3]): 0%; Population Membrane Permeable-Phenotype (%) (U2OS; [3]): 0% and 7%; Population Mitochondria Different-Phenotype (%) (U2OS; [3]): 0%; Population Mitotic Cells (%) (U2OS; [3]): 47% and 100%; Population Normal (%) (U2OS; [3]): 100%; Population Pyknosed Nuclei (%) (U2OS; [3]): 9% and 10%; Population Tubulin-Different-Phenotype (%) (U2OS; [3]): 89% and 41%; Population Apoptotic (%) (U2OS; [4]): 100% and 65%; Population Healthy Nuclei (%) (U2OS; [4]): 58% and 86%; Population Hoechst High Intensity Objects (%) (U2OS; [4]): 0%; Population Membrane Permeable-Phenotype (%) (U2OS; [4]): 11% and 3%; Population Mitochondria Different-Phenotype (%) (U2OS; [4]): 11% and 1%; Population Normal (%) (U2OS; [4]): 100%; Population Pyknosed Nuclei (%) (U2OS; [4]): 6% and 8%; Population Tubulin-Different-Phenotype (%) (U2OS; [4]): 55% and 72%; Population Fragmented Nuclei (%) (U2OS; [5]): 13% and 3%; Population Healthy Nuclei (%) (U2OS; [5]): 83% and 90%; Population Hoechst High Intensity Objects (%) (U2OS; [5]): 0%; Population Membrane Permeable-Phenotype (%) (U2OS; [5]): 1% and 2%; Population Mitochondria Different-Phenotype (%) (U2OS; [5]): 1% and 0%; Population Mitotic Cells (%) (U2OS; [5]): 100% and 60%; Population Normal (%) (U2OS; [5]): 100%; Population Pyknosed Nuclei (%) (U2OS; [5]): 2% and 6%; Population Tubulin-Different-Phenotype (%) (U2OS; [5]): 57% and 93%; Population Apoptotic (%) (U2OS; [6]): 83% and 59%; Population Healthy Nuclei (%) (U2OS; [6]): 62% and 90%; Population Hoechst High Intensity Objects (%) (U2OS; [6]): 0%; Population Mitotic Cells (%) (U2OS; [6]): 16% and 40%; Population Normal (%) (U2OS; [6]): 100%; Population Tubulin-Different-Phenotype (%) (U2OS; [6]): 60% and 84%; Population Apoptotic (%) (HEK-293T; [1]): 45% and 56%; Population Fragmented Nuclei (%) (HEK-293T; [1]): 3%; Population Healthy Nuclei (%) (HEK-293T; [1]): 88% and 87%; Population Hoechst High Intensity Objects (%) (HEK-293T; [1]): 5%; Population Membrane Permeable-Phenotype (%) (HEK-293T; [1]): 2%; Population Mitochondria Different-Phenotype (%) (HEK-293T; [1]): 15%; Population Mitotic Cells (%) (HEK-293T; [1]): 54% and 43%; Population Normal (%) (HEK-293T; [1]): 94%; Population Pyknosed Nuclei (%) (HEK-293T; [1]): 8% and 9%; Population Tubulin-Different-Phenotype (%) (HEK-293T; [1]): 54% and 59%; Total Cell Count (HEK-293T; [1]): 775 and 598; Population Apoptotic (%) (HEK-293T; [2]): 62%; Population Fragmented Nuclei (%) (HEK-293T; [2]): 3% and 4%; Population Healthy Nuclei (%) (HEK-293T; [2]): 78% and 80%; Population Hoechst High Intensity Objects (%) (HEK-293T; [2]): 7%; Population Membrane Permeable-Phenotype (%) (HEK-293T; [2]): 1% and 0%; Population Mitochondria Different-Phenotype (%) (HEK-293T; [2]): 25% and 20%; Population Mitotic Cells (%) (HEK-293T; [2]): 37%; Population Normal (%) (HEK-293T; [2]): 92%; Population Pyknosed Nuclei (%) (HEK-293T; [2]): 18% and 15%; Population Tubulin-Different-Phenotype (%) (HEK-293T; [2]): 66% and 60%; Total Cell Count (HEK-293T; [2]): 434 and 448; Population Apoptotic (%) (HEK-293T; [3]): 49% and 36%; Population Fragmented Nuclei (%) (HEK-293T; [3]): 6% and 4%; Population Healthy Nuclei (%) (HEK-293T; [3]): 88%; Population Hoechst High Intensity Objects (%) (HEK-293T; [3]): 7% and 9%; Population Membrane Permeable-Phenotype (%) (HEK-293T; [3]): 2% and 3%; Population Mitochondria Different-Phenotype (%) (HEK-293T; [3]): 4% and 5%; Population Mitotic Cells (%) (HEK-293T; [3]): 50% and 63%; Population Normal (%) (HEK-293T; [3]): 92% and 90%; Population Pyknosed Nuclei (%) (HEK-293T; [3]): 5% and 6%; Population Tubulin-Different-Phenotype (%) (HEK-293T; [3]): 34% and 35%; Total Cell Count (HEK-293T; [3]): 1247 and 898; Population Apoptotic (%) (HEK-293T; [4]): 41% and 43%; Population Fragmented Nuclei (%) (HEK-293T; [4]): 7% and 6%; Population Healthy Nuclei (%) (HEK-293T; [4]): 84% and 82%; Population Hoechst High Intensity Objects (%) (HEK-293T; [4]): 7% and 6%; Population Membrane Permeable-Phenotype (%) (HEK-293T; [4]): 2% and 1%; Population Mitochondria Different-Phenotype (%) (HEK-293T; [4]): 14% and 12%; Population Mitotic Cells (%) (HEK-293T; [4]): 58% and 56%; Population Normal (%) (HEK-293T; [4]): 92% and 93%; Population Pyknosed Nuclei (%) (HEK-293T; [4]): 8% and 10%; Population Tubulin-Different-Phenotype (%) (HEK-293T; [4]): 46% and 42%; Total Cell Count (HEK-293T; [4]): 675 and 625; Population Apoptotic (%) (HEK-293T; [5]): 10% and 18%; Population Fragmented Nuclei (%) (HEK-293T; [5]): 16% and 10%; Population Healthy Nuclei (%) (HEK-293T; [5]): 81% and 85%; Population Hoechst High Intensity Objects (%) (HEK-293T; [5]): 9% and 10%; Population Membrane Permeable-Phenotype (%) (HEK-293T; [5]): 5%; Population Mitochondria Different-Phenotype (%) (HEK-293T; [5]): 0% and 1%; Population Mitotic Cells (%) (HEK-293T; [5]): 90% and 81%; Population Normal (%) (HEK-293T; [5]): 90% and 89%; Population Pyknosed Nuclei (%) (HEK-293T; [5]): 2% and 4%; Population Tubulin-Different-Phenotype (%) (HEK-293T; [5]): 17% and 23%; Total Cell Count (HEK-293T; [5]): 3182 and 1908; Population Apoptotic (%) (HEK-293T; [6]): 20% and 37%; Population Fragmented Nuclei (%) (HEK-293T; [6]): 14% and 10%; Population Healthy Nuclei (%) (HEK-293T; [6]): 81% and 86%; Population Hoechst High Intensity Objects (%) (HEK-293T; [6]): 8% and 7%; Population Membrane Permeable-Phenotype (%) (HEK-293T; [6]): 6% and 2%; Population Mitochondria Different-Phenotype (%) (HEK-293T; [6]): 2% and 3%; Population Mitotic Cells (%) (HEK-293T; [6]): 80% and 62%; Population Normal (%) (HEK-293T; [6]): 91% and 92%; Population Pyknosed Nuclei (%) (HEK-293T; [6]): 3% and 2%; Population Tubulin-Different-Phenotype (%) (HEK-293T; [6]): 26% and 24%; Total Cell Count (HEK-293T; [6]): 1507 and 1327; Population Apoptotic (%) (Fibroblast; [1]): 33%; Population Fragmented Nuclei (%) (Fibroblast; [1]): 14% and 15%; Population Healthy Nuclei (%) (Fibroblast; [1]): 70% and 65%; Population Hoechst High Intensity Objects (%) (Fibroblast; [1]): 1% and 0%; Population Membrane Permeable-Phenotype (%) (Fibroblast; [1]): 5% and 8%; Population Mitochondria Different-Phenotype (%) (Fibroblast; [1]): 0% and 3%; Population Mitotic Cells (%) (Fibroblast; [1]): 66%; Population Normal (%) (Fibroblast; [1]): 98% and 100%; Population Pyknosed Nuclei (%) (Fibroblast; [1]): 15% and 18%; Population Tubulin-Different-Phenotype (%) (Fibroblast; [1]): 16% and 14%; Total Cell Count (Fibroblast; [1]): 161 and 144; Population Apoptotic (%) (Fibroblast; [2]): 38%; Population Fragmented Nuclei (%) (Fibroblast; [2]): 11% and 16%; Population Healthy Nuclei (%) (Fibroblast; [2]): 75% and 71%; Population Hoechst High Intensity Objects (%) (Fibroblast; [2]): 0%; Population Membrane Permeable-Phenotype (%) (Fibroblast; [2]): 7%; Population Mitochondria Different-Phenotype (%) (Fibroblast; [2]): 0% and 2%; Population Mitotic Cells (%) (Fibroblast; [2]): 61%; Population Normal (%) (Fibroblast; [2]): 100%; Population Pyknosed Nuclei (%) (Fibroblast; [2]): 12%; Population Tubulin-Different-Phenotype (%) (Fibroblast; [2]): 12%; Total Cell Count (Fibroblast; [2]): 140 and 174; Population Apoptotic (%) (Fibroblast; [3]): 47% and 40%; Population Fragmented Nuclei (%) (Fibroblast; [3]): 14% and 15%; Population Healthy Nuclei (%) (Fibroblast; [3]): 71% and 67%; Population Hoechst High Intensity Objects (%) (Fibroblast; [3]): 0%; Population Membrane Permeable-Phenotype (%) (Fibroblast; [3]): 4% and 8%; Population Mitochondria Different-Phenotype (%) (Fibroblast; [3]): 0% and 1%; Population Mitotic Cells (%) (Fibroblast; [3]): 52% and 60%; Population Normal (%) (Fibroblast; [3]): 100%; Population Pyknosed Nuclei (%) (Fibroblast; [3]): 13% and 17%; Population Tubulin-Different-Phenotype (%) (Fibroblast; [3]): 17% and 12%; Total Cell Count (Fibroblast; [3]): 157 and 140; Population Apoptotic (%) (Fibroblast; [4]): 75% and 46%; Population Fragmented Nuclei (%) (Fibroblast; [4]): 9% and 14%; Population Healthy Nuclei (%) (Fibroblast; [4]): 84% and 76%; Population Hoechst High Intensity Objects (%) (Fibroblast; [4]): 0%; Population Membrane Permeable-Phenotype (%) (Fibroblast; [4]): 5% and 1%; Population Mitochondria Different-Phenotype (%) (Fibroblast; [4]): 0% and 3%; Population Mitotic Cells (%) (Fibroblast; [4]): 25% and 53%; Population Normal (%) (Fibroblast; [4]): 99% and 100%; Population Pyknosed Nuclei (%) (Fibroblast; [4]): 5% and 8%; Population Tubulin-Different-Phenotype (%) (Fibroblast; [4]): 11% and 8%; Total Cell Count (Fibroblast; [4]): 135 and 171; Population Apoptotic (%) (Fibroblast; [5]): 65% and 57%; Population Fragmented Nuclei (%) (Fibroblast; [5]): 16% and 13%; Population Healthy Nuclei (%) (Fibroblast; [5]): 69% and 71%; Population Hoechst High Intensity Objects (%) (Fibroblast; [5]): 0%; Population Membrane Permeable-Phenotype (%) (Fibroblast; [5]): 4% and 7%; Population Mitochondria Different-Phenotype (%) (Fibroblast; [5]): 0%; Population Mitotic Cells (%) (Fibroblast; [5]): 34% and 42%; Population Normal (%) (Fibroblast; [5]): 100% and 99%; Population Pyknosed Nuclei (%) (Fibroblast; [5]): 13% and 14%; Population Tubulin-Different-Phenotype (%) (Fibroblast; [5]): 14% and 7%; Total Cell Count (Fibroblast; [5]): 173 and 142; Population Apoptotic (%) (Fibroblast; [6]): 100% and 54%; Population Fragmented Nuclei (%) (Fibroblast; [6]): 13% and 14%; Population Healthy Nuclei (%) (Fibroblast; [6]): 82% and 79%; Population Hoechst High Intensity Objects (%) (Fibroblast; [6]): 0%; Population Membrane Permeable-Phenotype (%) (Fibroblast; [6]): 3% and 1%; Population Mitochondria Different-Phenotype (%) (Fibroblast; [6]): 0%; Population Normal (%) (Fibroblast; [6]): 100%; Population Pyknosed Nuclei (%) (Fibroblast; [6]): 3% and 6%; Population Tubulin-Different-Phenotype (%) (Fibroblast; [6]): 7% and 5%; Total Cell Count (Fibroblast; [6]): 152 and 175
